Here are results for seven molecules from ChEMBL document CHEMBL4813935, “Cyclotides from Brazilian Palicourea sessilis and Their Effects on Human Lymphocytes” (J Nat Prod, 2021).

Positions of bridges follow the written chain, without caps; N, C: chain ends. Residues, ends and D or L forms follow the SMILES beside them. Some results are limits rather than exact numbers.

The nature of data set [1]: Inhibition of anti-human CD3/CD28/mAbs-stimulated human T-lymphocutes proliferation after 72 hrs by CFSE staining based flow cytometric analysis. Type of data set: functional, tissue-based. Particulars: T-cell. In a few lines:
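PBMC from healthy donor venous blood, density-gradient isolated; 5 × 10^6 cells/mL labelled with CFSE (1:1000 of 5 mM stock), 10 min at 37 °C, washed. Stimulated with anti-CD3 (OKT3) and anti-CD28 (28.6), each 100 ng/mL, with peptide at 1–30 μM for 72 h at 37 °C, 5% CO2. Division read by flow cytometry, normalised to stimulated untreated cells (100%); four independent experiments.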
In general terms: A flow cytometer gives signals particle by particle.

Data set [2] can be described thus: Cytotoxicity against human HT-29 cells assessed as reduction in cell viability measured after 48 hrs by MTT assay. Type of data set: cell-based. In a few lines:
(§1)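 Cells seeded at 5.0 × 10^3 per well; medium was refreshed the day after plating, then peptides were added at final 0.78–100 μM, with 0.1% (v/v) Triton X-100 as positive control. Incubation was 48 h, then MTT (5 mg/mL in PBS) for 3 h. Formazan was dissolved in DMSO and read at 600 nm. Triplicate experiments; CC50 from log(inhibitor) vs normalized response (variable slope) fit.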
On the technique in general: Formazan colour is commonly taken as a measure of viable cells.

Data set [3] is described as follows: Cytotoxicity against HUVEC assessed as reduction in cell viability measured after 48 hrs by MTT assay. Particulars: human. It is filed as cell-based. In a few lines:
as §1

The subject of data set [4] is T-cell line. Kind of data set: Immunosuppressive activity in anti-CD3/anti-CD28-stimulated human T-lymphocytes assessed as inhibition of cell proliferation after 72 hrs by CFSE staining based flow cytometric analysis. Type of data set: functional. In short, it runs like this: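 Donor PBMC were isolated on a density gradient and CFSE-stained for 10 min at 37 °C. Cells were stimulated with anti-CD3 (OKT3) and anti-CD28 mAbs, 100 ng/mL each, and exposed to peptides at 1–30 μM for 72 h at 37 °C, 5% CO2. Division was read by flow cytometry and normalized to stimulated untreated cells (100%). Four independent experiments, mean ± SD.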

Data set [5] can be described thus: Hemolytic activity against human RBC assessed as concentration required to cause 50% hemolysis measured after 1 hr. Particulars: red blood cells (erythrocytes), read-out: CC50. It is filed as cell-based, Erythrocyte. In short, it runs like this:
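Donor human red blood cells were washed in PBS and diluted to 0.25% (v/v). Peptides were serially diluted from water to eight concentrations, 0.187–24 μM. Incubation was 1 h at 37 °C; PBS served as negative control and 1% Triton-X as positive control. Supernatant absorbance was read at 415 nm. CC50 (50% lysis) from log(agonist) vs response (variable slope) fit; n = 3.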

Regarding `CC(C)C[C@@H]1NC(=O)CNC(=O)[C@H](CC(N)=O)NC(=O)[C@H](CCCNC(=N)N)NC(=O)[C@H]([C@@H](C)O)NC(=O)[C@@H]2CSSC[C@@H]3NC(=O)[C@H]([C@@H](C)O)NC(=O)CNC(=O)CNC(=O)[C@H](C(C)C)NC(=O)[C@@H]4CSSC[C@H](NC(=O)[C@H]([C@@H](C)O)NC(=O)[C@H](CSSC[C@H](NC(=O)[C@H](C(C)C)NC(=O)[C@@H]5CCCN5C1=O)C(=O)NCC(=O)N[C@@H](CCC(=O)O)C(=O)N[C@@H]([C@@H](C)O)C(=O)N4)NC(=O)CNC(=O)[C@@H]1CCCN1C(=O)[C@H]([C@@H](C)O)NC(=O)[C@H](CC(N)=O)NC3=O)C(=O)N[C@@H](CO)C(=O)N[C@@H](Cc1c[nH]c3ccccc13)C(=O)N1CCC[C@H]1C(=O)N[C@@H](C(C)C)C(=O)N2`, the IC50 in data set [1] amounted to 1.9 µM. For the same molecule, the CC50 at 48 h in data set [2] was more than 10 µM; in data set [3], 5.1 µM.

Take `CC[C@H](C)[C@@H]1NC(=O)[C@@H]2CCCN2C(=O)[C@H](Cc2c[nH]c3ccccc23)NC(=O)[C@H](CO)NC(=O)[C@@H]2CSSC[C@@H]3NC(=O)[C@H]([C@@H](C)O)NC(=O)[C@H](CCC(=O)O)NC(=O)CNC(=O)[C@@H]4CSSC[C@H](NC(=O)CNC(=O)[C@@H]5CCCN5C(=O)[C@H]([C@@H](C)O)NC(=O)[C@H](CC(N)=O)NC(=O)[C@H](CSSC[C@H](NC1=O)C(=O)N[C@@H]([C@@H](C)O)C(=O)N[C@@H](CCCNC(=N)N)C(=O)N[C@@H](CC(N)=O)C(=O)NCC(=O)N[C@@H](CC(C)C)C(=O)N1CCC[C@H]1C(=O)N[C@@H](C(C)C)C(=O)N4)NC(=O)[C@H]([C@@H](C)O)NC(=O)CNC(=O)CNC(=O)[C@H](C(C)C)NC3=O)C(=O)N[C@@H](C(C)C)C(=O)N2`: in data set [4], the IC50 came out at 2.3 µM. Also, the CC50 at 48 h was more than 10 µM in data set [2] and 7.5 µM in data set [3]. For the same molecule, the HC50 at 1 h in data set [5] amounted to 14.6 µM.

On to `CC[C@H](C)[C@@H]1NC(=O)[C@@H]2CCCN2C(=O)[C@H](Cc2c[nH]c3ccccc23)NC(=O)[C@H](C)NC(=O)[C@@H]2CSSC[C@@H]3NC(=O)[C@H]([C@@H](C)O)NC(=O)[C@H](CCC(=O)O)NC(=O)CNC(=O)[C@@H]4CSSC[C@H](NC(=O)CNC(=O)[C@@H]5CCCN5C(=O)[C@H]([C@@H](C)O)NC(=O)[C@H](CC(N)=O)NC(=O)[C@H](CSSC[C@H](NC1=O)C(=O)N[C@@H]([C@@H](C)O)C(=O)N[C@@H](CCCNC(=N)N)C(=O)N[C@@H](CC(N)=O)C(=O)NCC(=O)N[C@@H](CC(C)C)C(=O)N1CCC[C@H]1C(=O)N[C@@H](C(C)C)C(=O)N4)NC(=O)[C@H]([C@@H](C)O)NC(=O)CNC(=O)CNC(=O)[C@H](C(C)C)NC3=O)C(=O)N[C@@H](C(C)C)C(=O)N2`, for which, in data set [4], the IC50 came to 1.6 µM. Besides, the results for the cytotoxic concentration (CC50) at 48 h in data set [2] and in data set [3] were 6.1 µM and 5.3 µM, respectively. The HC50 at 1 h in data set [5] turned out to be 33.5 µM.

Take `CC(C)C[C@@H]1NC(=O)CNC(=O)[C@H](CC(N)=O)NC(=O)[C@H](CCCNC(=N)N)NC(=O)[C@H]([C@@H](C)O)NC(=O)[C@@H]2CSSC[C@@H]3NC(=O)[C@H]([C@@H](C)O)NC(=O)CNC(=O)CNC(=O)[C@H](C(C)C)NC(=O)[C@@H]4CSSC[C@H](NC(=O)[C@H](C(C)C)NC(=O)[C@H](CSSC[C@H](NC(=O)[C@H](C(C)C)NC(=O)[C@@H]5CCCN5C1=O)C(=O)NCC(=O)N[C@@H](CCC(=O)O)C(=O)N[C@@H]([C@@H](C)O)C(=O)N4)NC(=O)CNC(=O)[C@@H]1CCCN1C(=O)[C@H]([C@@H](C)O)NC(=O)[C@H](CC(N)=O)NC3=O)C(=O)N[C@@H](CO)C(=O)N[C@@H](Cc1c[nH]c3ccccc13)C(=O)N1CCC[C@H]1C(=O)N[C@@H](C(C)C)C(=O)N2`: the IC50 in data set [4] was 4.5 µM. Further, the CC50 at 48 h stood at 5.5 µM in data set [2] and 5.2 µM in data set [3]. The HC50 at 1 h in data set [5] was determined as 39.5 µM.

`CC(C)C[C@@H]1NC(=O)CNC(=O)[C@H](CC(N)=O)NC(=O)[C@H](CCCNC(=N)N)NC(=O)[C@H]([C@@H](C)O)NC(=O)[C@@H]2CSSC[C@@H]3NC(=O)[C@H]([C@@H](C)O)NC(=O)CNC(=O)CNC(=O)[C@H](C(C)C)NC(=O)[C@@H]4CSSC[C@H](NC(=O)[C@H](CO)NC(=O)[C@H](CSSC[C@H](NC(=O)[C@H](C(C)C)NC(=O)[C@@H]5CCCN5C1=O)C(=O)NCC(=O)N[C@@H](CCC(=O)O)C(=O)N[C@@H]([C@@H](C)O)C(=O)N4)NC(=O)CNC(=O)[C@@H]1CCCN1C(=O)[C@H]([C@@H](C)O)NC(=O)[C@H](CC(N)=O)NC3=O)C(=O)N[C@@H](CO)C(=O)N[C@@H](Cc1c[nH]c3ccccc13)C(=O)N1CCC[C@H]1C(=O)N[C@@H](C(C)C)C(=O)N2`: the results for the CC50 at 48 h in data set [2] and in data set [3] were 7.3 µM and more than 10 µM, respectively. Also, in data set [5], the HC50 at 1 h came out at 49.6 µM.

With `CC(C)C[C@@H]1NC(=O)CNC(=O)[C@H](CC(N)=O)NC(=O)[C@H](CCCNC(=N)N)NC(=O)[C@H](CCCCN)NC(=O)[C@@H]2CSSC[C@@H]3NC(=O)[C@H](CO)NC(=O)CNC(=O)[C@H]([C@@H](C)O)NC(=O)[C@H](C(C)C)NC(=O)[C@@H]4CSSC[C@H](NC(=O)[C@H](CO)NC(=O)[C@H](CSSC[C@H](NC(=O)[C@H](C(C)C)NC(=O)[C@@H]5CCCN5C1=O)C(=O)NCC(=O)N[C@@H](CCC(=O)O)C(=O)N[C@@H]([C@@H](C)O)C(=O)N4)NC(=O)CNC(=O)[C@@H]1CCCN1C(=O)[C@H]([C@@H](C)O)NC(=O)[C@H](Cc1ccc(O)cc1)NC3=O)C(=O)N[C@@H](CO)C(=O)N[C@@H](Cc1c[nH]c3ccccc13)C(=O)N1CCC[C@H]1C(=O)N[C@@H](C(C)C)C(=O)N2`, the figures for the cytotoxic concentration (CC50) at 48 h in data set [2] and in data set [3] were 5.6 µM and more than 10 µM, respectively. The HC50 at 1 h in data set [5] was 51.7 µM.

As for `CC[C@H](C)[C@@H]1NC(=O)[C@@H]2CCCN2C(=O)[C@H](Cc2c[nH]c3ccccc23)NC(=O)[C@H](CO)NC(=O)[C@@H]2CSSC[C@@H]3NC(=O)[C@H]([C@@H](C)O)NC(=O)[C@H](CCC(=O)O)NC(=O)CNC(=O)[C@@H]4CSSC[C@H](NC(=O)CNC(=O)[C@@H]5CCCN5C(=O)[C@H]([C@@H](C)O)NC(=O)[C@H](CC(N)=O)NC(=O)[C@H](CSSC[C@H](NC1=O)C(=O)N[C@@H]([C@@H](C)O)C(=O)N[C@@H](CCCNC(=N)N)C(=O)N[C@@H](CC(N)=O)C(=O)NCC(=O)N[C@@H](CC(C)C)C(=O)N1CCC[C@H]1C(=O)N[C@@H]([C@@H](C)O)C(=O)N4)NC(=O)[C@H]([C@@H](C)O)NC(=O)CNC(=O)CNC(=O)[C@H](C(C)C)NC3=O)C(=O)N[C@@H](C(C)C)C(=O)N2` (cyclo(CGETCVGGTCNTPGCVCSWPICTRNGLPT); disulfide 1-15, 5-17, 10-22), the half-maximal inhibitory concentration (IC50) in data set [4] turned out to be 7.1 µM. The values for the half-maximal cytotoxic concentration (CC50) at 48 h in data set [2] and in data set [3] were 8.4 µM and more than 10 µM, respectively. Further, the HC50 at 1 h in data set [5] worked out at 62.8 µM.

For orientation: IC50 means the midpoint of a concentration-inhibition curve. As usually defined, the CC50 is the concentration at which the toxic effect on the cells reaches its halfway point.
